What was measured:
[1] = target: human recombinant HDAC1 enzyme (Homo sapiens, UniProt Q13547); test: HDACs activity assay, HDAC1; type: biochemical; details: read-out: IC50 HDAC1; Table 3, Table S1 and text
[2] = system: HCT116 (colon cancer); test: In vitro cell viability assay; type: cell-based; details: Homo sapiens, HCT-116, 48 h, read-out: IC50 HCT116
[3] = system: MCF-7 (breast cancer); test: In vitro cell viability assay; type: cell-based; details: Homo sapiens, MCF7, 48 h, read-out: IC50 MCF-7
[4] = system: A549 (lung cancer); test: In vitro cell viability assay; type: cell-based; details: Homo sapiens, A549, 48 h, read-out: IC50 A549
[5] = target: TOP2α (Homo sapiens, UniProt P11388); test: TOP2-mediated pBR322 DNA relaxation assay; type: biochemical
Sequence of TOP2α (P11388 whole entry): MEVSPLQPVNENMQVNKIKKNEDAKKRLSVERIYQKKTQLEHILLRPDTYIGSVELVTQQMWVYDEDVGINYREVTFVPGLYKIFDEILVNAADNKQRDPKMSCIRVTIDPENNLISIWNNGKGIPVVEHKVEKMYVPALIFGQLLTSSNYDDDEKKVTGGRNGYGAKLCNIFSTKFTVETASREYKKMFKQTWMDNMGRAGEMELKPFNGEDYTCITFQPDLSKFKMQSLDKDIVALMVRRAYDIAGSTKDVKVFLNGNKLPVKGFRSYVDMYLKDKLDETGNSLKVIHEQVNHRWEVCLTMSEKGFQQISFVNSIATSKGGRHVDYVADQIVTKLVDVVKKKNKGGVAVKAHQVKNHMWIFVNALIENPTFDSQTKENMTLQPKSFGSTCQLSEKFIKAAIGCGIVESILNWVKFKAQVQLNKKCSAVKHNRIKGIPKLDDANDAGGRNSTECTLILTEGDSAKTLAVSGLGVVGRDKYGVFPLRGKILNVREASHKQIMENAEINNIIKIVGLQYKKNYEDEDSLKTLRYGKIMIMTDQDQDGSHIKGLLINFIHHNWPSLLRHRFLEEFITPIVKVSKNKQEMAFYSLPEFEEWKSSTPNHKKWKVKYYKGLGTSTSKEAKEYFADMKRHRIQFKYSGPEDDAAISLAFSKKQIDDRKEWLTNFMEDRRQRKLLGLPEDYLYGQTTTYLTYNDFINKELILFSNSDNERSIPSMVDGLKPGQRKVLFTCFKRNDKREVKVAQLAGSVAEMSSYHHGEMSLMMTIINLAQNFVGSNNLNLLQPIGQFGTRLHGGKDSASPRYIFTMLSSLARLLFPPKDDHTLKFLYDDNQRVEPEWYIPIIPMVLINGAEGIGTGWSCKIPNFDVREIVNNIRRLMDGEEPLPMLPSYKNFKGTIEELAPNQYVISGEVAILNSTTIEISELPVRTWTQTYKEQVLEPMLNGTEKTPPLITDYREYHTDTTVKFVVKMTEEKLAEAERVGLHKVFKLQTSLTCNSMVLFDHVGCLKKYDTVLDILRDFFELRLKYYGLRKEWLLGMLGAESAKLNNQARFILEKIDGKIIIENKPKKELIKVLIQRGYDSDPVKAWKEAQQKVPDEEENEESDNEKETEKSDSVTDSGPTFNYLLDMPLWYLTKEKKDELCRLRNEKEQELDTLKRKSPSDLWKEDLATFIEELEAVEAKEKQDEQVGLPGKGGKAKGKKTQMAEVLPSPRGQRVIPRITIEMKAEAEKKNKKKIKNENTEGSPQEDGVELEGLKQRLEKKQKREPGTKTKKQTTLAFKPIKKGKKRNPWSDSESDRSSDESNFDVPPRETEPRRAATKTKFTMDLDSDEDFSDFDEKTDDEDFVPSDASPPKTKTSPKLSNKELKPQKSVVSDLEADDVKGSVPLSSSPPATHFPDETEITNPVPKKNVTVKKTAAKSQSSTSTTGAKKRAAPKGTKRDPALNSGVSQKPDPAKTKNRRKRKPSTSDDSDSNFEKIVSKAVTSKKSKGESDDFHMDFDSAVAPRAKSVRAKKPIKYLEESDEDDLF

[6] = system: HUVEC; test: Cytotoxicity against human normal cell line HUVEC; type: cell-based; details: read-out: IC50 HUVEC
[7] = system: hematological cell lines (HL60, K562 and HEL); test: Antiproliferative activity, hematological cell lines together; type: cell-based; details: read-out: IC50 range toward hematological cell lines
[8] = In vitro metabolic stability in mice liver microsomes; type: in vitro ADME
[9] = target: HDAC2 (Homo sapiens, UniProt Q92769); test: HDACs activity assay, HDAC2; type: biochemical
Sequence of HDAC2 (Q92769 whole entry, canonical isoform): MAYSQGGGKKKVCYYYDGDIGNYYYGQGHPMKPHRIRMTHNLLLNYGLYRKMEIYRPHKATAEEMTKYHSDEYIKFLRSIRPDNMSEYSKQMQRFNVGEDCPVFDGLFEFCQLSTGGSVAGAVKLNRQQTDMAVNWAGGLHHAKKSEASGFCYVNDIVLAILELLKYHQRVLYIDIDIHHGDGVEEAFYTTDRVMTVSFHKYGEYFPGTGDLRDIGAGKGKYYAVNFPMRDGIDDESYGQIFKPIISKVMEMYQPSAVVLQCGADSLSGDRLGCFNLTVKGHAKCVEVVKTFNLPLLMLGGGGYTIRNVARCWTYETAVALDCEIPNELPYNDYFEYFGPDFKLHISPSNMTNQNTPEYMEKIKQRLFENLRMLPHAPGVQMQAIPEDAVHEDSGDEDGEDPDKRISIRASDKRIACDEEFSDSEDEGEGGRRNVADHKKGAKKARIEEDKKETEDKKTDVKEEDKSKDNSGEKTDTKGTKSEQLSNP
Outline: (§1)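 Enzyme reactions run 30 min at 37 °C in 25 mmol/L Tris pH 8.0, 137 mmol/L NaCl, 2.7 mmol/L KCl, 1 mmol/L MgCl2, 0.1 mg/mL BSA with the HDAC isoform and its substrate. Test compound diluted in 10% DMSO, final DMSO 1%. Fluorescent product read at excitation 350–360, emission 450–460. IC50 from normalized nonlinear dose-response fit. At least three independent runs; mean ± SD (n = 3).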

[10] = target: HDAC3 (Homo sapiens, UniProt O15379); test: HDACs activity assay, HDAC3; type: biochemical
Outline: as §1

[11] = target: HDAC4 (Homo sapiens, UniProt P56524); test: HDACs activity assay, HDAC4; type: biochemical
Sequence of HDAC4 (P56524 whole entry): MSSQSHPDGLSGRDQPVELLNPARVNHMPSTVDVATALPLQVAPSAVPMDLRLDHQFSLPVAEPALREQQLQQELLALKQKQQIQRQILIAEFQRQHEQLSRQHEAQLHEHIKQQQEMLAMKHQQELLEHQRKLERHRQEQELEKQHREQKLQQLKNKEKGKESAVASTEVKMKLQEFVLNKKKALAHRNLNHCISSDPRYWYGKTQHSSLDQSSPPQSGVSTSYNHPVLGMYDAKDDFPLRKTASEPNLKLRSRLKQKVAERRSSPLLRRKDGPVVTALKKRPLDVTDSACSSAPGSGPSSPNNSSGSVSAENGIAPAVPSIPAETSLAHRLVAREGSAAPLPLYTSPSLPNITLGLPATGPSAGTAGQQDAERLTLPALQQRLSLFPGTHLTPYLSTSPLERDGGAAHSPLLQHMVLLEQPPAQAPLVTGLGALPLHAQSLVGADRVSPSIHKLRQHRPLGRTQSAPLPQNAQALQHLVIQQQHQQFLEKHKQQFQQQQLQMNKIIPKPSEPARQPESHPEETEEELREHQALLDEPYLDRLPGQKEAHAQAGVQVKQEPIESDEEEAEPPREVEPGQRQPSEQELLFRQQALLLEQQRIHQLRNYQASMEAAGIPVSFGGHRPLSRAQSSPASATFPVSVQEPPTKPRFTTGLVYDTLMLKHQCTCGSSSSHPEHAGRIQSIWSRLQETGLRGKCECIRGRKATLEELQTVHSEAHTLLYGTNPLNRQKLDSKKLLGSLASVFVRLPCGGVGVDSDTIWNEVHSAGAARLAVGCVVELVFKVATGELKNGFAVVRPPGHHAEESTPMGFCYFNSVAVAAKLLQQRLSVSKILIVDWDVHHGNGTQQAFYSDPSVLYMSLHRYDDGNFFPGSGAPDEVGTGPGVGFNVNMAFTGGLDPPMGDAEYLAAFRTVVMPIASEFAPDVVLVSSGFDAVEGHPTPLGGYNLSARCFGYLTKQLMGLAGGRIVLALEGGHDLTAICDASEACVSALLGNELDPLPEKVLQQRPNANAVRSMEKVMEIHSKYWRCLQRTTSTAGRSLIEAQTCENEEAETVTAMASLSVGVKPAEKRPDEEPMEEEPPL
Outline: as §1

[12] = target: HDAC6 (Homo sapiens, UniProt Q9UBN7); test: HDACs activity assay, HDAC6; type: biochemical
Outline: as §1

[13] = target: HDAC8 (Homo sapiens, UniProt Q9BY41); test: HDACs activity assay, HDAC8; type: biochemical
Sequence of HDAC8 (Q9BY41 whole entry): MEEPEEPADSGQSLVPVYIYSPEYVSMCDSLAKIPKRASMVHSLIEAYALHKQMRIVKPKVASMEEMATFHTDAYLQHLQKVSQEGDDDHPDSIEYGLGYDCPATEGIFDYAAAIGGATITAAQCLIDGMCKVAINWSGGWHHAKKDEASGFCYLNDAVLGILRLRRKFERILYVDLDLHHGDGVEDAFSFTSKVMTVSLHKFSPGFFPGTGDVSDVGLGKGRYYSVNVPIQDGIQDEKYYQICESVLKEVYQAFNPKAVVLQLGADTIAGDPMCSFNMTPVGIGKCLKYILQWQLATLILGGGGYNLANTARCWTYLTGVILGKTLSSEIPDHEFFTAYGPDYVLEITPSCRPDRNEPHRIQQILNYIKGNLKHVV
Outline: as §1

[14] = target: HDAC10 (Homo sapiens, UniProt Q969S8); test: HDACs activity assay, HDAC10; type: biochemical
Sequence of HDAC10 (Q969S8 whole entry): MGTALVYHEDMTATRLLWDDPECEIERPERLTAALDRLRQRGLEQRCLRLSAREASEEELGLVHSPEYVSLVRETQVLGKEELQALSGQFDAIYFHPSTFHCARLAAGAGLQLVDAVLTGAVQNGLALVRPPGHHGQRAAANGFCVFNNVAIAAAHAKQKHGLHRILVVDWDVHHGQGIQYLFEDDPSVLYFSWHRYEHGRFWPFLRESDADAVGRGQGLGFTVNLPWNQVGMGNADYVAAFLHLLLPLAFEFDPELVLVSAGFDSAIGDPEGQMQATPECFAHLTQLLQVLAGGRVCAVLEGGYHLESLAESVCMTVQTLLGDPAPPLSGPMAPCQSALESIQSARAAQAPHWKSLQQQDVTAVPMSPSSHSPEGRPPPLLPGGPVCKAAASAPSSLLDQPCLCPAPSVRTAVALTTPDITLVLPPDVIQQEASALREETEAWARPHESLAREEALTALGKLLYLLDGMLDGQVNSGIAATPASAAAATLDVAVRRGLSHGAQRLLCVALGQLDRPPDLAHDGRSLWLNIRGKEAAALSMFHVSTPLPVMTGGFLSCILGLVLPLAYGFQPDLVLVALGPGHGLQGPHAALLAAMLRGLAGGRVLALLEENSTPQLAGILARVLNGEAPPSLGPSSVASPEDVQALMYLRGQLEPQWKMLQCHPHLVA
Outline: as §1

[15] = target: HDAC11 (Homo sapiens, UniProt Q96DB2); test: HDACs activity assay, HDAC11; type: biochemical
Sequence of HDAC11 (Q96DB2 whole entry): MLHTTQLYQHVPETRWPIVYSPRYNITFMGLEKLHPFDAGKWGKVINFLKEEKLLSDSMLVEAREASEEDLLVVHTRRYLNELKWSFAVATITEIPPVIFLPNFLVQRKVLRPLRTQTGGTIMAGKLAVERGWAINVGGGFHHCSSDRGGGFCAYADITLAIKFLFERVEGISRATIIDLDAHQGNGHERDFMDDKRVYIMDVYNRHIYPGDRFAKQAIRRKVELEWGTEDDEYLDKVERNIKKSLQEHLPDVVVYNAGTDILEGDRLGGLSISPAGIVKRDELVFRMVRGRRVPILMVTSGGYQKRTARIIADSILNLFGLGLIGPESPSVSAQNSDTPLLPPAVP
Outline: as §1

[16] = system: Acetyl-H3 and Acetyl-H4 in HCT116 cells; test: Western blot for acetylated histones H3 and H4; type: cell-based, human; details: 0.5 and 5 μmol/L, 24 h
Outline: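 HCT116 cells (35 × 10^4/well) were exposed 24 h to test compound or DMSO vehicle, washed with cold PBS and lysed 30 min on ice in RIPA with protease/phosphatase inhibitors. BCA-quantified protein (30 μg) was run on SDS-PAGE and transferred to PVDF. Membranes were blocked 2 h in 5% BSA, probed overnight at 4 °C with anti-histone H3 and H4 antibodies, then secondary 1.5 h. Infrared imaging.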

[17] = system: γH2AX in HCT116 cells; test: Western blot for γH2AX; type: cell-based, human; details: 0.5 and 5 μmol/L, 24 h
Outline: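 HCT116 seeded at 35 × 10^4 cells/well, treated 24 h with test compound or vehicle. Cells washed in cold PBS, lysed 30 min on ice in RIPA with protease and phosphatase inhibitors, protein quantified by BCA. 30 μg resolved by SDS-PAGE, transferred to PVDF, blocked 2 h in 5% BSA, primary antibody overnight at 4 °C, secondary 1.5 h, infrared imaging.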

[18] = system: HCT116 cells; test: Flow cytometry assay of cell apoptosis; type: cell-based, human; details: 48 h
[19] = system: HCT116 cells; test: Flow cytometry analysis of cell cycle; type: cell-based, human; details: 48 h
[20] = Pharmacokinetic study in SD rats; type: in vivo; details: male, Sprague-Dawley, rat, plasma, 20 mg/kg
[21] = system: HCT116 xenograft; test: In vivo tumor growth inhibition assay against HCT116 xenograft; details: bid
[22] = female, ICR, mouse, liver microsomes, pH 7.4

Sequence of human recombinant HDAC1 enzyme (Q13547 whole entry): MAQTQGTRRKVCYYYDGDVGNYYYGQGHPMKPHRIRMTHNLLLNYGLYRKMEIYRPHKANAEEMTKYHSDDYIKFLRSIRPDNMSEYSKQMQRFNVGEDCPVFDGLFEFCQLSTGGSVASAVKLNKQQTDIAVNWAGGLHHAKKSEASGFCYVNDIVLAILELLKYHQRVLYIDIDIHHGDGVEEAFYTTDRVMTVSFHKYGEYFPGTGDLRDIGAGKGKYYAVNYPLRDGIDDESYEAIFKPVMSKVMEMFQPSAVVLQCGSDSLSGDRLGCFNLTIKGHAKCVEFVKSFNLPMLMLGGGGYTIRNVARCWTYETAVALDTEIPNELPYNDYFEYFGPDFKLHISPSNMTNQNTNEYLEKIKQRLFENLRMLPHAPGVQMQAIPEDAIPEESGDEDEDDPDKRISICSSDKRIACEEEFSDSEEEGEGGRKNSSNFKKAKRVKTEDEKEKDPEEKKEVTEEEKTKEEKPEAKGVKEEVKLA

For `CN1c2ccccc2C(=O)N2[C@H](C(=O)Nc3ccc(C(=O)Nc4ccccc4N)cc3)Cc3c([nH]c4ccccc34)[C@@H]12` [Compound 30a, (7S,13bS)-N-(4-((2-Aminophenyl)carbamoyl)phenyl)-14-methyl-5-oxo-5,7,8,13,13b,14-hexahydroindolo[2′,3′:3,4]pyrido[2,1-b]quinazoline-7-carboxamide], the IC50 [1] was 0.16 ± 0.015 µM, the IC50 [2] was 1.6 ± 0.15 µM and the IC50 [3] was 18 ± 2 µM. The IC50 [4] was 7.8 ± 0.65 µM, the “TOP2 inhibitory activity (relaxation assay)” value ([5]; 50 μmol/L) was “remarkable TOP2 inhibitory activities” and the “TOP2 inhibitory activity (relaxation assay)” value ([5]; 100 μmol/L) was “remarkable TOP2 inhibitory activities”. For the same molecule, the IC50 [6] was 48 µM, the IC50 [7] was 0.56 to 1.9 µM and the half-life at 1 μmol/L [8, 22] was 0.583 h. For the same molecule, the microsomal CLint at 1 μmol/L [8, 22] was 39.1 µL/min/mg, the “Microsomal t1/2 relative to compound 25a” value ([8]; mice liver microsomes) was about 3 fold and the IC50 [9] was 10 ± 1.4 µM. For the same molecule, the IC50 [10] was 27 ± 4.8 µM, the IC50 [11] was over 100 µM and the IC50 [12] was over 100 µM. For the same molecule, the IC50 [13] was over 100 µM, the IC50 [14] was 5.5 ± 1.5 µM and the IC50 [15] was over 100 µM. The “Acetylation of histone 3 and 4 (Acetyl-H3 and Acetyl-H4)” value [16] was “hyperacetylation effect of histone 3 and 4 (Acetyl-H3 and Acetyl-H4) in a dose-dependent manner”, the “Expression of γH2AX” value [17] was “increased the expression of γH2AX” and the “Percentage of apoptotic cells” value ([18]; HCT116, 0.5 μmol/L) was 27.6%. The “Percentage of apoptotic cells” value ([18]; HCT116, 1 μmol/L) was 37.1%, the “Percentage of apoptotic cells” value ([18]; HCT116, 5 μmol/L) was 88.8% and the “Ratio of cells at the G2/M phase” value ([19]; HCT116, 0.5 μmol/L) was 32.9%. The “Ratio of cells at the G2/M phase” value ([19]; HCT116, 1 μmol/L) was 36.4%, the “Ratio of cells at the G2/M phase” value ([19]; HCT116, 2 μmol/L) was 38.8% and the AUC(0-t) ([20]; ip) was 86900 ng·h/mL. It also gave a half-life ([20]; ip) of over 24 h, an AUC(0-t) ([20]; po) of 485 ng·h/mL and a half-life ([20]; po) of 4.03 h. The “Tumor growth inhibition (TGI)” value ([21]; 20 mg/kg, i.p., 14 consecutive days) was 63.6%, the “Tumor growth inhibition (TGI)” value ([21]; 100 mg/kg, p.o., 21 days) was 65.42% and the “Tumor growth inhibition (TGI)” value ([21]; 150 mg/kg, p.o., 21 days (dose of the combination not given)) was 75.2%. The “Body weight during the test” value ([21]; p.o., 100 or 150 mg/kg, 21 days) was “no significant difference”.

From paper PMC7452071 (Acta Pharmaceutica Sinica. B, 2019)
